Converted amounts (≈) assume the structure as drawn. Where only a bound is given, the exact number is not on record here.

What all share (type): functional
Assay [1] has as its system HeLa. Briefly: Tested for minimum inhibitory concentration required to reduce virus-induced cytopathicity by 50% on HeLa cell line infected with RSV virus. As to conditions: Homo sapiens. The method in brief: (§1)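 HeLa (human epithelial), MDCK (Madin-Darby canine kidney) or Vero (African green monkey kidney) cells were infected with the stated virus. The value is the concentration that reduces virus-induced cytopathicity by 50%. Values are averages of at least two separate experiments.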
A general note: Damage to the host cells serves as the signal in cytopathic effect assays.

Assay [2] deals with Vero. Description: Tested for minimum inhibitory concentration required to reduce virus-induced cytopathicity by 50% on vero cell line infected with Reo 1 virus. The note with it: Chlorocebus sabaeus. The method in brief:
as §1

Assay [3] concerns HEF. Briefly: Tested for minimum inhibitory concentration required to reduce […] by 50% on HEF cell line. The note with it: Homo sapiens. Put shortly:
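Human embryonic lung fibroblasts (HEF) were used for cell proliferation. The value is the concentration that reduces cell proliferation by 50%. Values are averages of at least two separate experiments.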

Assay [4] relates to MDCK. Briefly: Tested for minimum inhibitory concentration required to reduce virus-induced cytopathicity by 50% on MDCK cell line infected with influenza B virus. The note with it: Canis lupus familiaris. Put shortly:
as §1

For assay [5], the system named is Vero. Description: Tested for minimum inhibitory concentration required to cause a microscopically detectable alteration of normal cell morphology by 50% on vero cell line. As to conditions: Chlorocebus sabaeus. The method in brief:
(§2)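 HeLa (human epithelial), MDCK (Madin-Darby canine kidney) or Vero (African green monkey kidney) cells were scored by microscopy. The value is the minimum concentration that causes a detectable alteration of normal cell morphology. Values are averages of at least two separate experiments.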

The subject of assay [6] is CCRF-CEM. Briefly: Tested for minimum inhibitory concentration required to reduce virus-induced cytopathicity by 50% was evaluated on CEM cell line infected with HIV-1 virus. The note with it: Homo sapiens.
Assay [7] relates to CCRF-CEM. Description: Tested for minimum inhibitory concentration required to reduce virus-induced cytopathicity by 50% on CEM cell line infected with HIV-2 virus. The note with it: Homo sapiens.
Assay [8] has as its system HeLa. Description: Tested for minimum inhibitory concentration required to reduce virus-induced cytopathicity by 50% on HeLa cell line infected with polio 1 virus. The note with it: Homo sapiens. The method in brief: as §1
For assay [9], the system named is Vero. Briefly: Tested for minimum inhibitory concentration required to reduce virus-induced cytopathicity by 50% on vero cell line infected with semliki forest virus. As to conditions: Chlorocebus sabaeus. Put shortly: as §1
The subject of assay [10] is HEF. Briefly: Tested for minimum inhibitory concentration required to reduce virus-induced cytopathicity by 50% on HEF cell line infected with vaccinia virus. The note with it: Homo sapiens. Put shortly: (§3)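 Human embryonic skin-muscle fibroblasts (HEF) were infected with the stated virus. The value is the concentration that reduces virus-induced cytopathicity by 50%. Values are averages of at least two separate experiments.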

Assay [11] deals with CCRF-CEM. Briefly: Tested for minimum inhibitory concentration required to reduce virus-induced cell viability by 50% on CEM cell line. As to conditions: Homo sapiens.
For assay [12], the system named is HEF. Briefly: Tested for minimum inhibitory concentration required to reduce virus-induced cytopathicity by 50% on HEF cell line infected with thymidine kinase-deficient herpes simplex virus type 1 (TK-HSV-1). As to conditions: Homo sapiens. Put shortly: as §3
For assay [13], the system named is HEF. Briefly: Tested for minimum inhibitory concentration required to reduce virus-induced cytopathicity by 50% on HEF cell line infected with HSV-1 virus. The note with it: Homo sapiens. Put shortly: as §3
For assay [14], the system named is Vero. Description: Tested for minimum inhibitory concentration required to reduce virus-induced cytopathicity by 50% on vero cell line infected with parainfluenza 3 virus. The note with it: Chlorocebus sabaeus. The method in brief: as §1
For assay [15], the system named is HEF. Briefly: Tested for minimum inhibitory concentration required to reduce virus-induced cytopathicity by 50% on HEF cell line infected with HSV-2 virus. The note with it: Homo sapiens. The method in brief:
as §3

Assay [16] relates to HEF. Briefly: Tested for minimum inhibitory concentration required to cause a microscopically detectable alteration of normal cell morphology by 50% on HEF cell line. The note with it: Homo sapiens. The method in brief:
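Human embryonic skin-muscle fibroblasts (HEF) were used. The value is the minimum concentration that causes a microscopically detectable alteration of normal cell morphology. Values are averages of at least two separate experiments.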

The subject of assay [17] is HeLa. Description: Tested for minimum inhibitory concentration required to cause a microscopically detectable alteration of normal cell morphology by 50% on HeLa cell line. As to conditions: Homo sapiens. Put shortly:
as §2

The subject of assay [18] is HEF. Description: Tested for minimum inhibitory concentration required to reduce virus-induced cytopathicity by 50% on HEF cell line infected with vesicular stomatitis virus. The note with it: Homo sapiens. Put shortly:
as §3

Assay [19] relates to Vero. Briefly: Tested for minimum inhibitory concentration required to reduce virus-induced cytopathicity by 50% on vero cell line infected with sindbis virus. As to conditions: Chlorocebus sabaeus. The method in brief:
as §1

Assay [20] concerns MDCK. Briefly: Tested for minimum inhibitory concentration required to reduce virus-induced cytopathicity by 50% on MDCK cell line infected with influenza A virus. The note with it: Canis lupus familiaris. Put shortly:
as §1

Assay [21] has as its system Vero. Description: Tested for minimum inhibitory concentration required to reduce virus-induced cytopathicity by 50% on vero cell line infected with coxsackie B4 virus. The note with it: Chlorocebus sabaeus. Put shortly: as §1
The test system of assay [22] is MDCK. Description: Tested for minimum inhibitory concentration required to cause a microscopically detectable alteration of normal cell morphology by 50% on MDCK cell line. The note with it: Canis lupus familiaris. The method in brief:
as §2

Turning to `O=C(Nc1ccc(Cl)cc1)N1CCCC12C1CC3CC(C1)CC2C3` (configuration not stated), the MIC50 with HeLa [1] was > 20 µg/mL; in the assay on Vero [2], > 70 µg/mL; against HEF [3] it was 150 µg/mL (≈ 435 µM); in the assay with MDCK [4], > 20 µg/mL; against Vero [5] it was 100 µg/mL (≈ 290 µM); in the assay with CCRF-CEM [6], > 1.6 µg/mL. In addition, the MIC50 is > 1.6 µg/mL in the assay with CCRF-CEM [7]; > 70 µg/mL with HeLa [8]; > 70 µg/mL against Vero [9]; > 20 µg/mL against HEF [10]; 3.4 µg/mL (≈ 9.86 µM) in the assay on CCRF-CEM [11]; > 20 µg/mL in the assay on HEF [12]. The MIC50 against HEF [13] is > 20 µg/mL; with Vero [14] it was > 70 µg/mL; in the assay on HEF [15], > 20 µg/mL; in the assay on HEF [16], 40 µg/mL (≈ 116 µM); in the assay on HeLa [17] it was 100 µg/mL (≈ 290 µM); with HEF [18], > 20 µg/mL. In addition, the MIC50 is > 70 µg/mL against Vero [19], 2.4 µg/mL (≈ 6.96 µM) in the assay with MDCK [20], > 70 µg/mL against Vero [21] and 20 µg/mL (≈ 58 µM) in the assay on MDCK [22].

The record behind these values is ChEMBL document CHEMBL1127450, “Synthesis and antiviral activity evaluation of some aminoadamantane derivatives” (1994).
